Tested on: MS2 coat protein
Assay: apparent Kd, MS2 coat protein; higher = weaker binding; RNA-MaP array; tryptophan 2.4 mM where present
In short: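 Designs on Illumina sequencing-chip clusters, transcribed by stalled E. coli RNA polymerase, were exposed to SNAP-549-labelled MS2 coat protein in doubling steps from 0.7 or 1.5 nM up to 3 µM, without and then with constant ligand. The buffer held 100 mM Tris-HCl pH 7.5, 80 mM KCl, 4 mM MgCl2, BSA, DTT, yeast tRNA and Tween-20. Apparent Kd values are medians of filtered per-cluster binding-curve fits to green signal normalised to red-channel RNA signal and control-cluster median Fmax.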

[1] = designed as: OFF switch for tryptophan, no ligand
[2] = ligand present: tryptophan, designed as: OFF switch for tryptophan
[3] = designed as: ON switch for tryptophan, no ligand
[4] = ligand present: tryptophan, designed as: ON switch for tryptophan

Row | Sequence | apparent Kd [1] [nM] | apparent Kd [2] [nM] | apparent Kd [3] [nM] | apparent Kd [4] [nM]
1 | UGAUACCAGUCGGCCGCCACUACAUGAGGAUCACCCAUGUAUCCUCAACUGCUAGAUACUAGCAGUAGGACCGGGACUGGUAUCU | 307 | 1150 | – | –
2 | GGUAUAUAGGCGGCCGCCACUGAUUUUCAUAUAUAUAUAACAUGAGGAUCACCCAUGUAGAUAUACAGGACCGGGCCUAUAUAUU | – | – | 14.9 | 12.8
3 | UGUCAUGGAAACAUGACUGGUUCUACCGGUCGAGGACCGGUACGGCCGCCACUCGAUUGGUGGCACAUGAGGAUCACCCAUGUUA | – | – | 28.2 | 30
4 | GCAUCCUAGUCGGCCGCCACUGCACGAUCAGUGGCAGAUCGUCAACAUGAGGAUCACCCAUGUAGCAGGACCGGGACUAGGAUGC | – | – | 17.6 | 24.6
5 | AAUACCGGAUCGGCCGCCACUGGUUGGCCCUGUGUACAUGAGGAUCACCCAUGUCCAUCCCAAGCCAGGACCGGGAUCUUUGUGU | – | – | 16.7 | 10.1
6 | ACAUGUUGGUGGUAUCUACGAAGGCGGAAACGAGGACCGGUACGGCCGCCACUCGGCGACAUGAGGAUCACCCAUGUGGUUAAAA | 52.6 | 27.5 | – | –
7 | AGAGCAUUGACGGCCGCCACUCGUGUCACAUGAGGAUCACCCAUGUGAUGGGUGAUAGCCCGGUUGAGGACCGGGUCAAUGCUCA | – | – | 13.7 | 19.2
8 | CUACAUUUGUAGAAACCGGUCAACAAUAAUCGAGGACCGGUACGGCCGCCACUCGAUGUGAAAUACACAUGAGGAUCACCCAUGU | – | – | 15.9 | 16.9
9 | ACAUGAGGAUCACCCAUGUUAAACAGGGUGCGAGGACCGGUACGGCCGCCACUCGGACAUUAUUACGAGUGAAUGGUAACGAUGU | 19.9 | 20 | – | –
10 | AAUAAUAGGUGAUCCUGACGAGUGGCAUAACGAGGACCGGUACGGCCGCCACUCGAACAUGAGGAUCACCCAUGUAGCCACUCGA | – | – | 312 | 393
11 | CUAUAAGUACCGGUCCUCAGAUCCUCAUGACGAGGACCGGUACGGCCGCCACUCGAAACAUGAGGAUCACCCAUGUAAUAAUACC | 35.5 | 19.9 | – | –
12 | AACAUGAGGAUCACCCAUGUUCUCGUGUACCGAGGACCGGUACGGCCGCCACUCGGUUCUCGCGAGGAUGGUCAAAGACUAUCCA | – | – | 19.1 | 16
13 | AGUCACUCGAGGUGAUCUGACGAGUGGCAACGAGGACCGGUACGGCCGCCACUCGAAUAAACAUGAGGAUCACCCAUGUACAAAU | – | – | 213 | 196
14 | UAUAUAUAUCACGAACUGUGGUGUAUGUCUCGAGGACCGGUACGGCCGCCACUCGCGCGGCCUCACAUGAGGAUCACCCAUGUCC | 89.2 | 113 | – | –
15 | UAUCUACAUGAAUAGGUUAUUCGAUUAUUUCGAGGACCGGUACGGCCGCCACUCGUUAACAUAUACAUGAGGAUCACCCAUGUUA | – | – | 16.9 | 15.9
16 | CGAUAUAUAGCGGCCGCCACUUACUCAUGAGGUAACAACAUGAGGAUCACCCAUGUUUGAGGAUCAAGGACCGGGCUAUGUAUCG | – | – | 27.4 | 18
17 | UUUAUUAUUGACUCGUUAUUGUUUUUGGAUCGAGGACCGGUACGGCCGCCACUCGUGAUAUACAUGAGGAUCACCCAUGUUAGCA | – | – | 14.9 | 12.8
18 | GUUUUGGGAUCGGCCGCCACUACAUGAGGAUCACCCAUGUGGACAAAUAGGGUUUUUAAGCUCGGUAGGACCGGGAUUCGAACAU | 18.1 | 67.5 | – | –
19 | ACCUGCGUUUGUUUCUUUCUGACGCAGGUUCGAGGACCGGUACGGCCGCCACUCGGACAUGAGGAUCACCCAUGUUUGAAAUGGG | 253 | 227 | – | –
20 | CUAUAUAUAGCGGCCGCCACUUACUCAUGAGGUAACAACAUGAGGAUCACCCAUGUUUGAGGAUCAAGGACCGGGCUAUAUAUAG | – | – | 28.2 | 16.7
21 | CUAUAUUUAUCGGCCGCCACUUACUCAUGAGGUAACAACAUGAGGAUCACCCAUGUUUGAGGAUCAAGGACCGGGAUAAAUAUAG | – | – | 27.8 | 16.3
22 | UUCACAUGAUCUGAAUAUACAGAAAAGAAACGAGGACCGGUACGGCCGCCACUCGUGCCGGAAACAUGAGGAUCACCCAUGUGUU | 24.2 | 22 | – | –
23 | CCUAUGCAGUCGGCCGCCACUGAGUCCUCAAUAAUAAAUUAAUAAACAUGAGGAUCACCCAUGUACAGGACCGGGACUGUAUAGG | 314 | 373 | – | –
24 | UGUGUGUGACCAGGAAAUGGUCACACACAGCGAGGACCGGUACGGCCGCCACUCGGCCGUACAUGAGGAUCACCCAUGUCGGGUA | – | – | 674 | 741
25 | UUAGUAACGACGGCCGCCACUGGAUAUGAACAUGAGGAUCACCCAUGUAGAGAUCCUAGAAUAAACAGGACCGGGUCUGAUAAUA | 17.2 | 53.4 | – | –
26 | CGAAUAUAGACGGCCGCCACUCUACAAACAUGAGGAUCACCCAUGUUCACAUAGUGGAAACACAUGAGGACCGGGUCAUAGGCAU | – | – | 18.5 | 14
27 | AAUCGUAAGGCGGCCGCCACUACACAUGAGGAUCACCCAUGUCUCGCAGGCUUGCGUUGGGAUAGUAGGACCGGGCCAGUAAUAA | 25.1 | 21.8 | – | –

Row | Sequence | apparent Kd [1] [nM] | apparent Kd [2] [nM] | apparent Kd [3] [nM] | apparent Kd [4] [nM]
28 | AGCCACUCGAGUGAUCCUCACGAGUGGCAACGAGGACCGGUACGGCCGCCACUCGAAUAACAUGAGGAUCACCCAUGUUUAUAAU | – | – | 93.2 | 96.2
29 | AUGGUCGACGAUCUGCGAAAAGCAGAUCGACGAGGACCGGUACGGCCGCCACUCGUGUUUAUUUAACAUGAGGAUCACCCAUGUA | – | – | 80.2 | 22.3
30 | GAGUAGUAGACGGCCGCCACUAAACAUGAGGAUCACCCAUGUAGUGAUCCGUUACCUAGCGUAGAUAGGACCGGGUCAGAUAGUA | 26 | 29.2 | – | –
31 | AUAAAUAAGGCGGCCGCCACUAAUAUAUUAAUAUUUUAUAUCCGACAUGAGGAUCACCCAUGUGGUAGGACCGGGCCAAUAAUUA | – | – | 26.2 | 25.8
32 | GGAGCUACGUCGGCCGCCACUAGCGGAUAUUACGUGUACAUGAGGAUCACCCAUGUAAUACGGUUUAGGACCGGGACGUAGCUCC | 17.3 | 16.5 | – | –
33 | ACAUUGCGCUCGGCCGCCACUGCCUUAUGAUUAUAAGGAUUAAUGAACAUGAGGAUCACCCAUGUCAGGACCGGGAGCGAACCAU | – | – | 13.7 | 13.4
34 | CUGCCUGCCUCACAUGAGGAUCACCCAUGUCGAGGACCGGUACGGCCGCCACUCGUCGUCGGUAAUACAGGCAUUGAAUAAUAUA | 10.3 | 37.5 | – | –
35 | UACAUGAGGAUCACCCAUGUAUUGCCGGUACGAGGACCGGUACGGCCGCCACUCGGAGCAUGAGGAUCACCCAUGUGCUGCUAUG | – | – | 66.2 | 51.8
36 | GCAUCCUAGUCGGCCGCCACUGCAUGUAGGCAGUGCUGCUACAAACAUGAGGAUCACCCAUGUAGCAGGACCGGGACUAGGAUGC | – | – | 15 | 13.1
37 | AGAUUCGACACGGCCGCCACUCGUGGUGGAUUACCUAGUGUCGAACAUGAGGAUCACCCAUGUACGAGGACCGGGUGUUGAGUCU | 75 | 200 | – | –
38 | GAUAUGGAAACAUGUCAGAUCCUUACCGGUCGAGGACCGGUACGGCCGCCACUCGGAAAUAUUGUACAUGAGGAUCACCCAUGUA | 13.7 | 14.5 | – | –
39 | GGAUAGGACACGGCCGCCACUGCCUAGGAUACUAGCAACAUUUGGGUACAUGAGGAUCACCCAUGUAGGACCGGGUGUCCUAUCG | 49.2 | 53.9 | – | –
40 | CGCCACAUGAGGAUCACCCAUGUCUUGGCGCGAGGACCGGUACGGCCGCCACUCGCGUUUCAGUGAGCGCAUGCGUCCUUGGUAU | 18.3 | 26.1 | – | –
41 | UCGUUAUGGUCGGCCGCCACUCGCGGAGAGCAUAGCUCAAACAUGAGGAUCACCCAUGUAUCAUGGAGGACCGGGACCAUAACGU | – | – | 31.9 | 14
42 | GGAUCAGGAUCGGCCGCCACUGAUAGUGAUCCAACGACAUGAGGAUCACCCAUGUACAUUUUAAUCAGGACCGGGAUCAAGUUCC | 129 | 209 | – | –
43 | GUUUAAAGGUCGGCCGCCACUGUAGGAUGUGUUCUUUCACAUGAGGAUCACCCAUGUUGUUAUUAUAGGACCGGGAUUUUAGGAC | 27.1 | 22.4 | – | –
44 | GUCCAAAGGUCGGCCGCCACUGUAGAGUGUGUUCUUUCACAUGAGGAUCACCCAUGUUGUUAUUAUAGGACCGGGAUUGUAGGAC | 20.4 | 28.1 | – | –
45 | CUAAUUAAAUCGGCCGCCACUUACUCAUGAGGUAACAACAUGAGGAUCACCCAUGUUUGAGGAUCAAGGACCGGGAUUUAAUUAG | – | – | 28.9 | 18.2
46 | UCGUUUUAGUCGGCCGCCACUGUAUGCAUGUUUAACAUGAGGAUCACCCAUGUCCCGUACUAUAACAGGACCGGGACGUAAUAGA | – | – | 168 | 100
47 | CAUAUAUAAGCGGCCGCCACUUACUCAUGAGGUAACAACAUGAGGAUCACCCAUGUUUGAGGAUCAAGGACCGGGCUUAUAUAUG | – | – | 28.3 | 18.3
48 | AGAUUCGACACGGCCGCCACUUGUGGUGGAUUAUCCUAUGUCGAACAUGAGGAUCACCCAUGUACAAGGACCGGGUGUUGAGUCU | 401 | 119 | – | –
49 | GCAUCCUAGUCGGCCGCCACUGCAACAUGAGGAUCACCCAUGUCUGUAUGUGAUCCAUGCAGUAGCAGGACCGGGACUAGGAUGC | – | – | 501 | 130
50 | CACGCACGAUCGGCCGCCACUCAUGUAGCUUACAUGAGGAUCACCCAUGUAUUUUCUUUCUUUUAGAGGACCGGGAUCGUGCGUG | – | – | 24.9 | 16.5
51 | GUGUUAUGGUCGGCCGCCACUCUGACAUGAGGAUCACCCAUGUUGUACAUGAGGAUCACCCAUGUGAGGACCGGGACACGUGCGA | 401 | 442 | – | –
52 | CUAUGUAUAUAUGCGAAAGCUACGUGUUGACGAGGACCGGUACGGCCGCCACUCGACAUGAGGAUCACCCAUGUAAUAUAUAUAG | – | – | 200 | 62.7
53 | UUGUGGCGCUCGGCCGCCACUCCGACAUGAGGAUCACCCAUGUUCUACAUGAGGAUCACCCAUGUGAGGACCGGGAGACACUUCC | 104 | 103 | – | –
